From ChEMBL document CHEMBL1811874, “The effect of sulfonate leaving groups on the hypoxia-selective toxicity of nitro analogs of the duocarmycins” (Bioorg Med Chem, 2011)
In brackets after ≈: the same amount, converted by molar mass.

Assays:
HT-29 [1] = test: Cytotoxicity against human HT-29 cells assessed as reduction of cell density incubated for 4 hrs in oxic (aerobic) condition measured 5 days post dose by SRB assay; assay type: functional, cell-based
Procedure, shortened: (§1)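 Log-phase monolayers given a 4 h drug exposure under aerobic (20% O₂) or anoxic (<20 ppm O₂) conditions. Cells were then stained with sulforhodamine B 5 days later. IC50 was interpolated as the concentration that cut cell density to 50% of same-plate controls. Values are means of two to seven experiments.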

SK-OV-3 [2] = test: Cytotoxicity against human SKOV3 cells assessed as reduction of cell density incubated for 4 hrs in hypoxic (anoxic) condition measured 5 days post dose by SRB assay; assay type: functional, cell-based; procedure, shortened: as §1
HT-29 [3] = test: Hypoxic cytotoxicity ratio, ratio of IC50 for human HT-29 cells in oxic (aerobic) condition to IC50 for human HT-29 cells in hypoxic (anoxic) conditions; assay type: functional
Procedure, shortened: (§2)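 HCR was calculated as IC50(oxic)/IC50(hypoxic) after 4 h drug exposure at 20% O₂ or <20 ppm O₂, with SRB read-out 5 days later.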

SK-OV-3 [4] = test: Cytotoxicity against human SKOV3 cells assessed as reduction of cell density incubated for 4 hrs in oxic (aerobic) condition measured 5 days post dose by SRB assay; assay type: functional, cell-based; procedure, shortened: as §1
HT-29 [5] = test: Cytotoxicity against human HT-29 cells assessed as reduction of cell density incubated for 4 hrs in hypoxic (anoxic) condition measured 5 days post dose by SRB assay; assay type: functional, cell-based; procedure, shortened: as §1
[6] = Solubility in alphaMEM culture medium containing 5% FCS at 22 degC; assay type: physicochemical
Procedure, shortened: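 Solubility was measured in αMEM with 5% FCS, equilibrated with 5% CO₂/air, at 22 °C.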

SK-OV-3 [7] = test: Hypoxic cytotoxicity ratio, ratio of IC50 for human SKOV3 cells in oxic (aerobic) condition to IC50 for human SKOV3 cells in hypoxic (anoxic) conditions; assay type: functional; procedure, shortened: as §2
CHO-AA8 = test: Cytotoxicity against chinese hamster ovary AA8 cells incubated for 4 hrs; assay type: functional, cell-based; details: Cricetulus griseus, CHO-AA8, 4 h
SK-OV-3 [8] = test: Cytotoxicity against human SKOV3 cells; assay type: functional, cell-based
Procedure, shortened: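 Log-phase SKOV3 ovarian carcinoma monolayers were exposed to drug for 4 h under aerobic (20% O₂) or anoxic (<20 ppm O₂) conditions, then stained with sulforhodamine B 5 days later. IC50 was interpolated as the concentration that cut cell density to 50% of same-plate controls, given as mean ± SEM of 2–7 experiments. HCR is IC50(oxic)/IC50(hypoxic), taken as means of intraexperiment ratios.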

EMT6 = test: Cytotoxicity against mouse EMT6 cells; assay type: functional, cell-based

| Compound | solubility [6] | IC50 (HT-29 [1]) | IC50 (SK-OV-3 [2]) | Ratio IC50 (HT-29 [3]) | IC50 (SK-OV-3 [4]) | IC50 (HT-29 [5]) | Ratio IC50 (SK-OV-3 [7]) | IC50 (CHO-AA8) | IC50 (SK-OV-3 [8]) | IC50 (EMT6) |
| --- | --- | --- | --- | --- | --- | --- | --- | --- | --- | --- |
| O=C(c1cc2cc(OCCO)ccc2[nH]1)N1CC(COS(=O)(=O)Cc2ccccc2)c2c1cc([N+](=O)[O-])c1ccccc21 (stereo not drawn) | 46 µM (≈ 27.7 µg/mL) | 1800 nM | 210 nM | 2.4 | 1200 nM | 660 nM | 7.1 | – | – | – |
| COc1ccc(/C=C/C(=O)N2CC(COS(=O)(=O)Cc3ccccc3)c3c2cc([N+](=O)[O-])c2ccccc32)cc1O (stereo not drawn) | 35 µM (≈ 20.1 µg/mL) | 1000 nM | 160 nM | 1.1 | 570 nM | 1000 nM | 3.9 | – | – | – |
| Nc1cc2c(c3ccccc13)C(CCl)CN2C(=O)c1cc2cc(OCCO)ccc2[nH]1 (stereo not drawn) | 22 µM (≈ 9.59 µg/mL) | – | 4.2 nM | – | 3.3 nM | – | 0.8 | – | – | – |
| COc1cc2cc(C(=O)N3CC(COS(C)(=O)=O)c4c3cc(N)c3ccccc43)[nH]c2c(OC)c1OC (stereo not drawn) | 15 µM (≈ 7.88 µg/mL) | – | – | – | – | – | – | – | – | – |
| COc1cc2cc(C(=O)N3CC(CCl)c4c3cc([N+](=O)[O-])c3ccccc43)[nH]c2c(OC)c1OC (stereo not drawn) | 5 µM (≈ 2.48 µg/mL) | 3400 nM | 1700 nM | – | 4200 nM | 1600 nM | – | – | – | – |
| COc1cc2cc(C(=O)N3CC(CCl)c4c3cc(N)c3ccccc43)[nH]c2c(OC)c1OC (stereo not drawn) | – | – | – | – | – | – | – | < 1 nM | 1.2 nM | 0.4 nM |
| CN(C)CCOc1ccc2[nH]c(C(=O)N3CC(CCl)c4c3cc([N+](=O)[O-])c3ccccc43)cc2c1 (stereo not drawn) | 193 µM (≈ 95.1 µg/mL) | 470 nM | 870 nM | – | 1400 nM | 480 nM | – | – | – | – |

Now from value to compound, other results behind:

| solubility [6] | Compound | IC50 (HT-29 [1]) | IC50 (SK-OV-3 [2]) | Ratio IC50 (HT-29 [3]) | IC50 (SK-OV-3 [4]) | IC50 (HT-29 [5]) | Ratio IC50 (SK-OV-3 [7]) | IC50 (CHO-AA8) | IC50 (SK-OV-3 [8]) | IC50 (EMT6) |
| --- | --- | --- | --- | --- | --- | --- | --- | --- | --- | --- |
| 89 µM (≈ 56.2 µg/mL) | COc1cc2cc(C(=O)N3CC(COS(=O)(=O)c4ccc(C)cc4)c4c3cc([N+](=O)[O-])c3ccccc43)[nH]c2c(OC)c1OC (stereo not drawn) | 12000 nM | 220 nM | 28 | 8800 nM | 470 nM | 72 | – | – | – |
| 29 µM (≈ 17.4 µg/mL) | Cc1ccc(S(=O)(=O)OCC2CN(C(=O)c3cc4cc(OCCO)ccc4[nH]3)c3cc([N+](=O)[O-])c4ccccc4c32)cc1 (stereo not drawn) | 3300 nM | 770 nM | 0.81 | 3000 nM | 2700 nM | 2.8 | – | – | – |
| 12 µM (≈ 6.86 µg/mL) | COc1ccc2[nH]c(C(=O)N3CC(COS(=O)(=O)c4ccc(C)cc4)c4c3cc([N+](=O)[O-])c3ccccc43)cc2c1 (stereo not drawn) | 6500 nM | 380 nM | 7.9 | 11000 nM | 700 nM | 34 | – | – | – |
